From ChEMBL document CHEMBL1158528, “Synthesis of structurally simplified analogues of aplidinone A, a pro-apoptotic marine thiazinoquinone” (Bioorg Med Chem, 2010)
Activity calls are given as the source filed them. The rule behind the calls is not given here.

Experiments:
[1] = tested on: Jurkat; assay: Cell cycle arrest in human Jurkat cells assessed as increase in apoptotic cells after 24 hrs by flow cytometry; assay type: functional, cell-based
How it was run: (§1)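 Jurkat cells in RPMI 1640 with 10% FBS, 2 mM glutamine and antibiotics, at 37 °C and 5% CO2, were treated for 24 h. Cells were fixed in 70% ethanol for 24 h at 4 °C, washed with PBS containing 4% glucose, and digested with RNase A (50 U/mL) plus PI staining for 1 h at RT. The subdiploid (sub-G0/G1) fraction was measured by flow cytometry.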

[2] = tested on: Jurkat; assay: Cytotoxicity against human Jurkat cells after 24 hrs by PI staining based flow cytometry; assay type: functional, cell-based
How it was run: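 Jurkat cells (10^6) were exposed to increasing concentrations for 24 h, then stained with propidium iodide (10 µg/mL in PBS) for 1 min at room temperature. Membrane-compromised cells were counted immediately by flow cytometry with 488 nm excitation.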

[3] = tested on: Jurkat 5.1 (human); assay: Inhibition of TNF-alpha-induced NF-kappaB activation in human Jurkat 5.1 cells by luciferase assay relative to control
[4] = tested on: HCT-116; assay: Cytotoxicity against human HCT116 cells after 48 hrs by calcein-AM assay; assay type: functional, cell-based; details: HCT-116, 48 h
How it was run: (§2)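 Adherent lines were grown in DMEM with 10% heat-inactivated FBS, 2 mM glutamine, penicillin and streptomycin, seeded at 10^4 cells/well, and exposed to increasing concentrations for 48 h. DMSO stocks were diluted in medium, with final DMSO ≤1%. Calcein-AM (1 µM final) was added for 60 min, stopped on ice, and cells were washed twice with cold HBSS. Fluorescence was read at 485/535 nm to derive IC50.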

[5] = tested on: AGS; assay: Cytotoxicity against human AGS cells after 48 hrs by calcein-AM assay; assay type: functional, cell-based; how it was run: as §2
[6] = tested on: A549; assay: Cytotoxicity against human A549 cells after 48 hrs by calcein-AM assay; assay type: functional, cell-based; details: A549, 48 h; how it was run: as §2
[7] = Cytotoxicity against human 293T cells after 48 hrs by calcein-AM assay; assay type: cell-based; details: HEK-293T; how it was run: as §2
[8] = tested on: Jurkat; assay: Cell cycle arrest in human Jurkat cells assessed as apoptotic cells at 25 uM after 24 hrs by flow cytometry; assay type: functional; how it was run: as §1
[9] = tested on: HeLa; assay: Cytotoxicity against human HeLa cells after 48 hrs by calcein-AM assay; assay type: functional, cell-based; how it was run: as §2
[10] = tested on: Jurkat; assay: Cell cycle arrest in human Jurkat cells assessed as apoptotic cells at 10 uM after 24 hrs by flow cytometry; assay type: functional; how it was run: as §1

Compound	Activity [1]	IC50 [2] [µM]	Activity [3]	IC50 [4] [µM]	IC50 [5] [µM]	IC50 [6] [µM]	IC50 [7] [µM]	Activity [8] [%]	IC50 [9] [µM]	Activity [10] [%]
CCC1=C(OC)C(=O)C2=C(NCCS2(=O)=O)C1=O	Active	> 50	inactive	–	–	–	–	–	–	–
CCC1=C(OC)C(=O)C2=C(C1=O)S(=O)(=O)CCN2	Active	> 50	–	> 50	> 50	> 50	32.6	9.6	> 50	–
CCCCCCCCCCCCCCC1=C(OC)C(=O)C2=C(C1=O)S(=O)(=O)CCN2	–	> 50	–	44.8	45	50.8	47.9	–	47.9	–
CCCCCCCCCCCCCCC1=C(OC)C(=O)C2=C(NCCS2(=O)=O)C1=O	–	> 50	–	–	–	–	–	–	–	–
CCCCCCCCC1=C(OC)C(=O)C2=C(C1=O)S(=O)(=O)CCN2	–	20.7	Active	14.1	7.2	13	8.7	45	24.8	26.5
COC1=C(C/C=C(\C)CCC=C(C)C)C(=O)C2=C(C1=O)S(=O)(=O)CCN2 [APLIDINONE A]	–	44.5	–	–	–	–	–	–	–	–
CCCCCCCCC1=C(OC)C(=O)C2=C(NCCS2(=O)=O)C1=O	Active	> 50	–	–	–	–	–	–	–	–
